# Screening data as filed in PubChem.
# In the library only some 0.48% were active in any assay of this set; here they are far more common.
# Rce1 inhib = inhibitors of yeast Ras-converting enzyme; 290,000 compounds, 0.27% hits; Q03530; calls only; yeast membranes, quenched prenylated peptide cleavage fluorescence;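 active = fall in fluorescence gain of 50% or more versus controls, with final raw signal at or below 3038400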;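 note: plate controls were neutral control wells for no effect and wells lacking membranes for full effect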
# proCasp3 act = activates human procaspase-3; P42574; recombinant procaspase-3 D3A, Ac-DEVD-pNA absorbance 405 nm; activation, % at 8.5 µM; 330,000 compounds, 0.11% hits; AID 463141;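 active = activation above the mean of all tested compounds plus 3 SD, cut at about 21% in these data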;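 note: 0% = DMSO alone and 100% = DMSO wells spiked with extra 5 µM PC-3 D3A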
# Target sequence (P42574 whole entry D9A/D28A/D175A): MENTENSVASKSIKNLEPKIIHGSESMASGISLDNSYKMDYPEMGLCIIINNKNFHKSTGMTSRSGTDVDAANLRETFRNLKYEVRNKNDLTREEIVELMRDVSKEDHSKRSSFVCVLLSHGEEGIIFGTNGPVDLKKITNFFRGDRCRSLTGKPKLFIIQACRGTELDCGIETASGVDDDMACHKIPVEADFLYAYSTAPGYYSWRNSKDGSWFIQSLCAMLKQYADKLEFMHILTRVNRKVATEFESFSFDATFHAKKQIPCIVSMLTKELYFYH
#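 Assay system – Procaspase-3 D3A mutant, all three cleavage aspartates alanine · Controls – DMSO-only low control, 5 µM PC-3 D3A high control · Schedule – 1 h compound preincubation, 2 h substrate hydrolysis at 25 °C · Signal – 405 nm absorbance of p-nitroaniline, reads at 0 and 120 min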
# procasp7 counter = activates human procaspase-7, counter-screen for procaspase-3 activators | P55210 | recombinant procaspase-7, Ac-DEVD-pNA absorbance 405 nm; D23A/D198A/D206A triple mutant, cannot self-cleave; scale: DMSO 0, 5 µM enzyme 100 | activation, % at 8.5 µM | 330,000 compounds, 0.093% hits | AID 463210;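 active = percent activation above the screen-wide mean plus 3 SD, cut at about 25% in these data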
#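 Detection: p-Nitroaniline absorbance at 405 nm, read at 0 and 120 min; system: Uncleavable procaspase-7 mutant enzyme; evaluation: % activation from two-timepoint absorbance difference, scaled to controls; times: 1 h enzyme–compound preincubation and 2 h substrate reaction, both 25 °C; buffer or medium: Zinc-free HEPES pH 7.4 with 300 mM NaCl, 0.01% Triton X-100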
# A1 inh = inhibitors of the anti-apoptotic protein A1, read as caspase activation; AID 2462; MEF A1-2A-BIM cells, Caspase-Glo 3/7 luminescence, 3 h; percent of clofoctol response, vehicle zero; 330,000 compounds, 0.066% hits; caspase activation, % (test concentration not listed);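 active = over half of replicate activation scores above 10%, or exactly half above 10 with the replicate mean above 10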
# PolyA inhibitor = yeast polyadenylation inhibition; S. cerevisiae SKY197-pL101 polyadenylation reporter, beta-gal luminescence; efflux-impaired pdr1/pdr3 knockout yeast; score 100 = 6 SD above DMSO; activity score, % at 12 µM; 300,000 compounds, 0.02% hits; AID 1875;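 active = lowest replicate activity score at least 50, where 100 means six control SD above control mean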;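 note: yeast exposed to compound for 9 h at 30 °C; higher score means more reporter readthrough which indicates perturbed polyadenylation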
# procasp7 triplic = activates human procaspase-7, counter-screen for procaspase-3 activators; 210 tested, under 10 active; shares compounds with proCasp3 act; recombinant procaspase-7, Ac-DEVD-pNA absorbance; asp23/198/206-to-Ala mutant, cannot self-cleave; activation, % at 8.5 µM;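 active = mean activation above a set limit taken from an earlier procaspase-7 screen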;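 note: 0% = DMSO wells and 100% = DMSO plus 5 µM procaspase-7 enzyme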
# procasp3 conf = confirmation of human procaspase-3 activators | shares compounds with proCasp3 act | recombinant PC-3 D3A, Ac-DEVD-pNA absorbance 405 nm; 100% is higher-enzyme control | activation, % at 8.5 µM | 210 compounds, 10% hits | AID 488954;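 active = mean activation above a set limit carried over from the earlier primary screen, cut at about 22% in these data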
# PC3 dual counter = activates human procaspase-3, dual activator counter-screen; shares compounds with procasp7 counter; recombinant PC-3 D3A, Ac-DEVD-pNA absorbance 405 nm; aspartates 9, 28, 175 changed to alanine; 100% = enzyme control; activation, % at 8.5 µM; 290 tested, under 10 active; AID 493114;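 active = mean percent activation across triplicates above a set limit taken from the earlier primary procaspase-3 screen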;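 note: 0% = DMSO wells and 100% = DMSO wells with 5 µM added PC-3 D3A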
# Procasp7 act = activates human procaspase-7, confirming dual procaspase activators. shares compounds with procasp7 counter. recombinant procaspase-7, Ac-DEVD-pNA absorbance 405 nm; D23A/D198A/D206A mutant that cannot self-cleave. activation, % at 8.5 µM. 290 tested, under 10 active. AID 493115;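 active = mean activation above a set limit carried over from the earlier primary screen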;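 note: 0% = DMSO only and 100% = DMSO with added 5 µM PC-7 enzyme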
# Numbers without * were called inactive; i = inactive; . = no result given; + = active, no number.
SMILES,Rce1 inhib,proCasp3 act,procasp7 counter,A1 inh,PolyA inhibitor,others
CCC(C)NC(=O)c1c(N)n(Cc2ccc3c(c2)OCO3)c2nc3ccccc3nc12 (configuration not stated),i,70*,25,0,-7,procasp7 triplic=-20;procasp3 conf=-16
CCOc1cc(-c2nc3c(C)cccn3c2NCC2CCCO2)ccc1O (configuration not stated),+,8,-2,0,-7,
Cc1ccnc(-n2c(-c3ccco3)nc3ccccc3c2=O)c1,+,2,0,0,1,
COc1ccc(-c2cc(=NCC(=O)O)c3ccccc3o2)cc1,i,-7,-16,1,-2,
CC(C)CCNC(=O)c1c(N)n(CC2CCCO2)c2nc3ccccc3nc12 (configuration not stated),i,25*,20,0,6,procasp7 triplic=-21;procasp3 conf=-11
CCC(C)OC(=O)c1c(N)n(Cc2cccs2)c2nc3ccccc3nc12 (configuration not stated),i,23*,13,0,4,procasp7 triplic=-19;procasp3 conf=-14
CC(=O)O[C@@H]1/C=C/[C@](C)(O)C[C@@H](C)C/C=C/[C@H]2[C@@H]3O[C@]3(C)[C@@H](C)[C@H]3[C@H](Cc4ccccc4)NC(=O)[C@@]312,i,3,2,6.4*,0,
Cc1ccccc1C(O)(Cc1ccccc1)C1CN2CCC1CC2 (configuration not stated),i,-5,1,0,-2,
Cc1nc2ccccc2c(=O)n1-c1ccc(Cl)cc1[N+](=O)[O-],i,-6,2,1,6,
CN1CC(C(=O)c2ccc(Cl)cc2)C(c2ccc(Cl)cc2Cl)C1 (configuration not stated),+,-2,-1,0,-12,
Nc1c(C(=O)OCc2ccccc2)c2nc3ccccc3nc2n1Cc1cccs1,i,-1,-6,1,-20,
COc1ccc(-n2c(C)nc3cc(C(=O)N4CCC5(CC4)OCCO5)ccc32)cc1,i,-4,1,0,-5,
C=CCC1(Nc2ccccc2)CC(C)N(C)CC1C (configuration not stated),i,-2,2,0,4,
Fc1ccc(C(OCCN2CCN(CCCc3ccccc3)CC2)c2ccc(F)cc2)cc1,i,0,6,0,-32,
O=[N+]([O-])c1cccc(CN2CCN(Cc3ccc(Br)cc3)CC2)c1,i,1,-13,0,-4,
COc1ccc(-c2nc3ccc(C(=O)N4CCC5(CC4)OCCO5)cc3nc2-c2ccc(OC)cc2)cc1,i,30*,52*,0,-9,PC3 dual counter=-28;Procasp7 act=-35
CCCNc1oc(-c2cccc3ccccc23)nc1C#N,.,33*,32*,0,-5,PC3 dual counter=-29;Procasp7 act=-36
CN1CC(C(=O)c2ccc(Cl)cc2)C(c2ccc(N(C)C)cc2)C1 (configuration not stated),i,1,6,1,-1,
c1ccc(CCCN2CCN(CCOC(c3ccccc3)c3ccccc3)CC2)cc1,+,-1,1,0,-3,
O=[N+]([O-])c1cc(Cl)c(O)c(-[n+]2c(-c3ccccc3)cc(-c3ccccc3)cc2-c2ccccc2)c1,i,-1,2,0,-1,
O=[N+]([O-])c1ccc(C[n+]2c(-c3ccccc3)cc(-c3ccccc3)cc2-c2ccccc2)cc1,+,1,5,0,-12,
CC(C)CC(NC(=O)CCCNC(=O)CCC(=O)OC1O[C@H]2OC3(C)CC[C@H]4[C@H](C)CCC(C1C)C24OO3)C(=O)O (some centres not stated),i,8,15,-1,-56,
Cc1oc(-c2cccs2)nc1CSCC(=O)N1CCC2(CC1)OCCO2,+,7,10,-1,22,
